From ChEMBL document CHEMBL5038583, “Highly Potent and Selective Butyrylcholinesterase Inhibitors for Cognitive Improvement and Neuroprotection” (J Med Chem, 2021)
Calls of active or inactive are those of the source. The rule behind the calls is not given here.

How the values were obtained:
Mus musculus = test: Anti-alzheimer activity in amyloid beta(1 to 42)-induced ICR mouse model of cognitive impairment assessed as reduction in escape latency time at 15 mg/kg, ig administered at days 2 to 14 by Morris water maze test; format: functional
Summary of the method: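 Mouse model by icv oligomerized Aβ1-42 (10 μg/mouse, aggregated 24 h at 37 °C in saline) on day 1; 15 mg/kg ig on days 2−14, n = 8. Morris water maze training on days 9−13, probe trial day 14, escape latency and track recorded. Mean SD.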

[1] = Tmax in overnight fasted Sprague-Dawley rat at 10 mg/kg, po measured upto 1440 mins by LC/MS/MS analysis; format: ADME, organism-based; details: in vivo, 24 h
Summary of the method: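 Male SD rats (180−220 g), n = 8 per route, fasted overnight with water available. Single 10 mg/kg dose p.o. or i.v. in DMSO/PEG400/saline (10:80:10). Retro-orbital blood taken into heparinized tubes at 1–1440 min. Plasma precipitated with methanol containing theophylline internal standard, then LC/MS/MS against a blank-plasma standard curve. Parameters from noncompartmental extravascular analysis; mean ± SD.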

[2] = Ratio of AUC in brain to plasma of ICR mouse at 10 mg/kg, po measured upto 240 mins; format: ADME, organism-based; details: read-out: Ratio AUC
Summary of the method: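 ICR mice given 10 mg/kg orally in 5% DMSO/40% PEG400/55% saline (1 mg/mL). Blood (retro-orbital) and brain collected at 30, 60, 120 and 240 min. Brain homogenized in 2 volumes PBS, extracted with ethyl acetate, dried and reconstituted in mobile phase. Plasma processed as in the rat study; LC/MS/MS. Brain/plasma ratios from exposures, AUC(B) vs AUC(P).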

SH-SY5Y = test: Neuroprotective activity against glutamate-induced cytotoxicity in human SH-SY5Y cells at 10 uM pretreated for 2 hrs followed by glutamate stimulation and measured after 24 hrs by MTT assay; format: functional, cell-based; details: time 26.0 hrs
Summary of the method: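 SH-SY5Y cells seeded at 5000 per well and grown 24 h. Pretreated 2 h with compound (2.5 or 10 μM, diluted in DMEM from 10⁻¹ M DMSO stock), then H₂O₂ 200 μM, glutamate 20 mM or aggregated Aβ1-42 15 μM for 24 h. MTT added for 4 h, formazan dissolved in DMSO, absorbance read at 492 nm. Viability relative to untreated control; mean ± SEM, n = 3.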

SMILES: Nc1nonc1-c1nc2ccccc2n1CC(=O)Nc1cnc2ccccc2c1
- Time (Mus musculus): 13.83 s
- Tmax [1]: 9.5 h
- Kp at 4 h [2]: 0.36
- Activity (SH-SY5Y): Active
